PG9 binder – small molecules binding HIV-1 gp120 antibody PG9. TR-FRET gp120-PG9 antibody binding. inhibition, % at 6.7 µM. actives 0.43% (n = 360,000); in the data active = inhibition above about 8.5%
VLA-4 inh – inhibition in a human VLA-4 binding assay. P13612. VLA-4 expressing cells, ligand binding flow cytometry. inhibition, % (about 7 µM as worked out from the volumes in the protocol). actives 0.2% (n = 330,000). AID 2557; in the data active = inhibition above about 50%
NR2E3 ag-1 – NR2E3 (human) agonism | Q9Y5X4 | GST-NR2E3/biotin-RetCOR TR-FRET, 1536-well | inhibition of corepressor binding, % at 4.78 µM | actives 0.12% (n = 320,000) | AID 2300;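 active = percent inhibition above the cutoff of mean plus 3 SD of all tested compounds, set per screening campaign, cut at about 20% in these data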;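 also: 0% = DMSO wells and 100% = biotin wells as full block of FRET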
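system = GST-tagged NR2E3 plus biotinylated RetCOR corepressor | input = 1.35 nM GST-NR2E3 | also added = 7 nM biotin-RetCOR | schedule = 5 h incubation at 4 °C | measured by = TR-FRET with europium anti-GST and streptavidin-D2, 340 nm excitation | read-out = percent loss of FRET ratio relative to control wells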
NR2E3 ag-2 – agonists of human NR2E3 nuclear receptor; Q9Y5X4; CHO-S Gal4-NCOR/VP16-NR2E3 two-hybrid, luciferase; actives 0.35% (n = 360,000); AID 602229; inhibition of corepressor binding, % at 3.98 µM;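 active = inhibition above the mean of all tested compounds plus 3 SD, cut at about 70% in these data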;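 also: 0% = DMSO with NR2E3 transfected cells and 100% = cells lacking NR2E3 construct; higher means lower luciferase signal from less NR2E3 corepressor binding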
NR1D1 modulator – modulators of human Rev-erb alpha DNA binding; actives 0.79% (n = 370,000); P20393; AID 1259318; Rev-erbα–FITC-DNA binding, fluorescence polarization, 90 min; activity, % at 10 µM;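 active = activity above about 14%, limit read from the data; passing the limit was not always enough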;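 also: 0% = DMSO wells with 35 nM protein and 100% = DMSO wells with 750 nM protein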
An asterisk follows results filed as active; . = no result given. Compounds with a hit are over-represented: about 1.6% of the library has one in this group of screens.

SMILES | PG9 binder | VLA-4 inh | NR2E3 ag-1 | NR2E3 ag-2 | NR1D1 modulator
O=S(=O)(c1ccc2c(c1)OCCO2)N1CCN(c2ncnc3sccc23)CC1 | -1.2 | 3.9 | -1.8 | 86.5* | 1.7
C[C@H](Cc1cc2c(c(C(N)=O)c1)N(CCCO)CC2)NCCOc1ccccc1OCC(F)(F)F | . | . | . | . | -7.4
CCCCCc1ccc(S(=O)(=O)NCCc2ccncc2)cc1 | -0.3 | 24.5 | 1.8 | 88.4* | 1.5
C#CCN1CC(COc2ccccc2)Oc2cccc(Oc3ccc(C(C)C)cc3)c2S1(=O)=O (centres undefined) | 0.7 | . | . | . | -3.9
Nc1ccn([C@@H]2O[C@H](C(=O)N3CCN(C(=O)N4CCCCC4)CC3)[C@@H](O)[C@H]2O)c(=O)n1 | -1.2 | . | . | . | -3.6
CCn1c(NC(=O)C(C)C)c(-c2ccccc2)c(=O)c2ccccc21 | 0.3 | -11.9 | 3.0 | -27.4 | -4.5
O=C(NNc1c2ccccc2nc2ccccc12)c1ccc(O)cc1 | -17.2 | -5.7 | -10.4 | -63.1 | 9.4
Cc1cc(C)c(C(=O)/C=C/c2ccc(C(C)C)cc2)c(=O)[nH]1 | 2.3 | 1.9 | -3.7 | 82.0* | 3.8
CC1CC(OC(=O)c2ccccc2)CC(C)(C)N1 (centres undefined) | . | . | . | . | -0.9
O=C(Nc1ccc(OC(F)(F)F)cc1)Nc1nc2ncccn2c1-c1ccc(C(F)(F)F)cc1 | . | . | . | . | 1.5
c1ccc(-c2nc(N3CCOCC3)cc(N3CCOCC3)n2)cc1 | 0.2 | -0.9 | -3.4 | 3.4 | 1.2
COC(=O)NNC(=O)COc1ccc2ccccc2c1Br | 1.5 | -5.8 | -0.8 | -28.5 | -2.2
COc1ccc(C2/C=C\CN(C(=O)Nc3ccc(C(F)(F)F)cc3)CC(=O)N2Cc2ccc(F)cc2)cc1 (centres undefined) | . | 16.3 | -3.5 | 82.3* | .
O=C(CSc1nc(-c2ccccc2)nc2ccccc12)Nc1nccs1 | 28.8* | 13.2 | -21.4 | -9.8 | 7.9
Cc1cc(NCCCCCCCNc2cc(C)nc3cc([N+](=O)[O-])ccc23)c2ccc([N+](=O)[O-])cc2n1 | 13.0* | . | . | 20.6 | -4.1
O=C(CCS(=O)(=O)c1ccccc1)N(CCCN1CCOCC1)c1nc2ccccc2s1 | 0.8 | -5.7 | -2.1 | -42.9 | 11.2
CC(C)(C)C1C/C(=C/c2ccccn2)C(=O)/C(=C/c2ccccn2)C1 (centres undefined) | . | 39.1 | 1.3 | 95.9* | .
O=C(COc1ccc(F)cc1Cl)Nc1nnc(-c2ccc(F)c(F)c2)o1 | . | . | . | . | -3.9
COc1ccccc1CNC(=O)NCCCN1CCN(c2ccc(F)cc2)CC1 | . | . | . | . | -2.2
COC(=O)c1nn(-c2ccc(-c3ccccc3)cc2)cc1O | 2.5 | 12.3 | 0.8 | 77.8* | -5.2
O=C(O)c1cc(O)c2c(c1)[C@@H]([C@H]1c3cc(C(=O)O)cc(O)c3C(=O)c3c(O[C@@H]4O[C@H](CO)[C@@H](O)[C@H](O)[C@H]4O)cccc31)c1cccc(OC3O[C@H](CO)[C@@H](O)[C@H](O)[C@H]3O)c1C2=O (some centres undefined) | 0.9 | 57.1* | 8.3 | -8.4 | -55.5
N#CC1=C(N)SC(N)=C(C#N)C1c1cccc(O)c1 | 22.1* | -11.9 | 5.7 | -11.8 | 0.6
O=C(O)CCC(=O)NNc1ncnc2ccccc12 | -0.6 | 49.6* | 3.6 | -12.3 | -4.0
CSc1ccc(CN(C)C(=O)c2cccc(S(=O)(=O)N3CCN(Cc4ccccc4)CC3)c2)cc1 | 1.1 | -18.0 | 2.0 | 70.5* | 12.5
CCN1CCCCC(NC(=O)c2ccc(C)cc2)C1=O (centres undefined) | . | . | . | . | -3.7
O=[N+]([O-])O[C@@H]1CO[C@H]2[C@@H]1OC[C@@H]2O | . | . | . | . | -9.8
Nc1ccccc1Nc1cc(-c2ccccc2)nn1-c1cccc(Cl)c1 | -3.6 | 9.7 | -5.8 | 0.8 | 4.0
Cc1ccc(-c2nc3ccc(Br)cn3c2Cc2cccc(F)c2)cc1 | 1.6 | . | . | -86.8 | 1.5
COc1cc2c3nnc(-c4ccc(F)cc4)c-3cn(Cc3ccc(C)cc3)c2cc1OC | 0.8 | 0.0 | 1.6 | -3.5 | 16.8

Source: PubChem BioAssay (several laboratories)
